Assay results reported in ChEMBL document CHEMBL1155263, “Anti-tumor and anti-angiogenic activity of novel hydantoin derivatives: Inhibition of VEGF secretion in liver metastatic osteosarcoma cells” (Bioorg Med Chem, 2009).
The source made the active and inactive calls. No cut-off for these calls is given here.

Assays:
SK-OV-3 = test: Antiproliferative activity against human SKOV3 cells after 48 hrs; assay type: functional, cell-based
Summary of the method: (§1)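 Cells seeded at 15,000/well and incubated overnight at 37 °C, then switched to medium containing compound in µg/mL concentrations. Incubation was 48 h at 37 °C, 5% CO2, then 2 h with WST-type TetraColor One. A450 gave % viability, reported as % inhibition of proliferation, mean of four replicates.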

OVSAHO = test: Antiproliferative activity against human OVSAHO cells after 48 hrs; assay type: functional, cell-based; summary of the method: as §1
LM8 = test: Antiproliferative activity against mouse LM8 cells after 48 hrs; assay type: functional, cell-based; summary of the method: as §1
LM8G7 [1] = test: Antiproliferative activity against mouse LM8G7 cells after 48 hrs; assay type: functional, cell-based; summary of the method: as §1
[2] = (§2) Antiproliferative activity against VEGF expressing mouse LM8G7 cells assessed as cell index every 10 mins by RT-CES method; assay type: functional, cell-based
Summary of the method: (§3)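 LM8G7 seeded at 10,000 cells/well on electronic-sensing e-plates; about 24 h later, in log phase, medium with various compound concentrations or DMSO control was added. Impedance cell index was recorded every 10 min and plotted against time. IC50 was obtained by non-linear regression of concentration–response curves.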

LM8G7 [3] = test: as §2; assay type: functional, cell-based; summary of the method: as §3
Endothelial cell = test: Antiangiogenic activity in mouse endothelial cells assessed as inhibition of tube formation at 50 uM after 18 hrs by microscopic analysis in presence of VEGF; assay type: functional, cell-based
Summary of the method: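 UV♀2 mouse endothelial cells, 100 µL suspension at 4 × 10⁵ cells/mL, seeded onto Matrigel solidified 30 min at 37 °C, with or without compound (50 µM) and VEGF (2 ng/mL); DMSO 0.1% vehicle. After 18 h, reorganization of the sub-confluent monolayer into capillary-like tubes in 3-D Matrigel was photographed by light microscopy.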

[4] = Inhibition of VEGF secretion in mouse LM8G7 cells at 56 uM after 48 hrs by immunoassay; assay type: functional; conditions: LM8G7, 48 h
Summary of the method: (§4)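 LM8G7 (1 × 10⁶ cells/well) in 6-well plates were incubated 24 h, then given serum-free medium with compound at 56, 102 or 204 µM for 48 h at 37 °C. Supernatant was centrifuged 5000 rpm, 5 min, 4 °C and protein measured by BCA. Mouse VEGF was quantified by sandwich ELISA against a recombinant VEGF standard (HRP detection, A450).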

[5] = Inhibition of VEGF secretion in mouse LM8G7 cells at 102 uM after 48 hrs by immunoassay; assay type: functional; conditions: LM8G7, 48 h; summary of the method: as §4
[6] = Inhibition of VEGF secretion in mouse LM8G7 cells at 204 uM after 48 hrs by immunoassay; assay type: functional; conditions: LM8G7, 48 h; summary of the method: as §4

Structure (SMILES)	Activity (SK-OV-3)	Activity (OVSAHO)	Activity (LM8)	Activity (LM8G7 [1])	IC50 [2]	Activity (LM8G7 [3])	inhibition (Endothelial cell)	inhibition at 56 µM [4]	inhibition at 102 µM [5]	inhibition at 204 µM [6]
CS(=O)(=O)c1ccc(CN2C(=O)NC3(CC4CCC(C3)N4Cc3ccc(F)c(F)c3)C2=O)cc1 (stereo unspecified)	Active	Active	Active	Active	13 µM	Dose-dependent effect	Active	23.8%	46.7%	63.9%
CS(=O)(=O)c1ccc(CN2C(=O)NC3(CC4CCC(C3)N4Cc3cccc(F)c3)C2=O)cc1 (stereo unspecified)	Active	Active	Active	Active	102 µM	Dose-dependent effect	–	–	–	–
